This passage reports inhibition, CLint and activity results from PMC10556424 (RSC Advances, 2023).

SMILES strings stand for the structures.

One data set addresses T1, CYP2C8 (Homo sapiens, UniProt P10632).
T1 sequence (P10632 1-490): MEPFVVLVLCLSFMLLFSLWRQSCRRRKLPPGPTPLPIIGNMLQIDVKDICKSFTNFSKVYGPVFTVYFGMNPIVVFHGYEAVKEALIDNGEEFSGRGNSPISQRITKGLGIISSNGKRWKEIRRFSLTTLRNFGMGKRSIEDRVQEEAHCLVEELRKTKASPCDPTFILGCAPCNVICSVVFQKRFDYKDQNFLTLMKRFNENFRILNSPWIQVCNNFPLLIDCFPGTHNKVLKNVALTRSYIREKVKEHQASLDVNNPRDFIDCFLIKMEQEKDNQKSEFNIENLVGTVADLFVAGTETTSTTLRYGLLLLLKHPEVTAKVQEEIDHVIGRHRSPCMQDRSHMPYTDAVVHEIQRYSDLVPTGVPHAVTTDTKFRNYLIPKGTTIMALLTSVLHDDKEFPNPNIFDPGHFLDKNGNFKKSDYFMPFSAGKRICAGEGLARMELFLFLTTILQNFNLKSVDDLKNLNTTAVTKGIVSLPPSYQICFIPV
Put plainly: CYP450 inhibition in human liver microsomes. The class given is in vitro ADME. The settings on record: pooled human liver microsomes, pH 7.4, probe amodiaquine (1 μM). A digest of the protocol:
(§1)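 Test compound at 10 μM with pooled human liver microsomes (0.2 mg mL−1) and a cocktail of 10 CYP probe substrates. Buffer was 100 mM potassium phosphate, pH 7.4, with 3.3 mM MgCl2, at 37 °C. β-NADPH (1.3 mM) started the reaction. After 10 min, ice-cold 3% formic acid in 5% acetonitrile stopped it. Centrifuged samples went to LC-MS/MS; each metabolite's formation is given as % inhibition versus control.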
In general terms: Microsomes from liver hold many membrane-bound enzymes, among them those of drug oxidation.

For the next data set, the target named is CYP2D6 (Homo sapiens, UniProt P10635). Put plainly: CYP450 inhibition in human liver microsomes. The class given is in vitro ADME. As to conditions: pooled human liver microsomes, pH 7.4, probe dextromethorphan (2.5 μM). A digest of the protocol:
as §1

Data set [1] is described as follows: In vitro microsomal stability. Format: in vitro ADME. As to conditions: human liver microsomes, 1 μM, Table 3. Summed up:
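Compound (1 μM) with pooled human liver microsomes (0.4 mg mL−1) in 100 mM potassium phosphate, pH 7.4, with 3.3 mM MgCl2 and 1.3 mM β-NADPH. Organic solvent was ≤1%, at 37 °C. Time-point samples were quenched with ice-cold acetonitrile containing internal standard, centrifuged, and the supernatants analysed by LC-MS/MS. Results are intrinsic clearance.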

The target in another data set is T2, CYP2A6 (Homo sapiens, UniProt P11509).
T2 sequence (P11509 1-494): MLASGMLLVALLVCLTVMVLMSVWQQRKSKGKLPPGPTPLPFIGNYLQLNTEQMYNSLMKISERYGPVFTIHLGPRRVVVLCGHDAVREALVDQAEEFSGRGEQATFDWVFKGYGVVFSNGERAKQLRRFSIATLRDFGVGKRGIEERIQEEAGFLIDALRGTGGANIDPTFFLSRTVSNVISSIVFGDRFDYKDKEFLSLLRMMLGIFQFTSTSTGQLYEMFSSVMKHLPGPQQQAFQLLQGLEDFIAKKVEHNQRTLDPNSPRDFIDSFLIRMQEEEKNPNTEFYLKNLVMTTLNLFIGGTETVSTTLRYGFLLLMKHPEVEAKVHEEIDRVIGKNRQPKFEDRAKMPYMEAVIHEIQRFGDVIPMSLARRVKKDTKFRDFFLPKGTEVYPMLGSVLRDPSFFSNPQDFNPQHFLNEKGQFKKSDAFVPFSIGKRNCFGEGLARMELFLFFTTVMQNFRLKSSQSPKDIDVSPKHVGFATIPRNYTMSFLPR
Put plainly: CYP450 inhibition in human liver microsomes. The settings on record: pooled human liver microsomes, pH 7.4, probe coumarin (1.5 μM). Format: in vitro ADME. Summed up:
as §1

Data set [2] concerns HBV DNA in HBV-expressed HepG2.2.15 cells. Put plainly: In vitro anti-HBV activity in HepG2.2.15 cell line. Format: cell-based. The settings on record: Hepatitis B virus, HepG2.2.15, 144 h, read-out: % HBV DNA remaining. A digest of the protocol:
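HepG2.2.15 cells were seeded at 5 × 10^5 per well in high-glucose DMEM with 10% heat-inactivated FBS, 300 mg L−1 G418, 1% non-essential amino acids and antibiotic–antimycotic, then held overnight at 37 °C, 5% CO2. Compound or 0.5% DMSO was given for 3 days, then renewed for 3 more days. Intracellular HBV DNA was measured by qPCR as % remaining versus vehicle; EC50 came from a 4-parameter nonlinear fit.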

CYP2D6, sequence (P10635 whole entry): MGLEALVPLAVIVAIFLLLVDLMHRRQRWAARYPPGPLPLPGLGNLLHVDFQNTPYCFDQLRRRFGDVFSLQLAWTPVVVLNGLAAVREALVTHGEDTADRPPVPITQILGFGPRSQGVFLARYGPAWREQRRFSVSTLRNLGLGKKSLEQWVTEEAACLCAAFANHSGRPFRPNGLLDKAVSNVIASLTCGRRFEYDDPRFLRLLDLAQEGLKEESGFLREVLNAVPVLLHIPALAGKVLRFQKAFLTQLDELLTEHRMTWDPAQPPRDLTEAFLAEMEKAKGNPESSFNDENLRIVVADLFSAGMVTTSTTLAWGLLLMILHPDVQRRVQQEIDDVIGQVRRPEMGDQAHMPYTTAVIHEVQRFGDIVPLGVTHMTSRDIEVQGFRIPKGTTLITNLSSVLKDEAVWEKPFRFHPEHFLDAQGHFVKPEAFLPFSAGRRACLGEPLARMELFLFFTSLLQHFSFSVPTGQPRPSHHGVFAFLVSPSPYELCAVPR

Regarding `O=C(Nc1cc(F)c(F)c(F)c1)[C@H]1CCN(C(=O)c2cc3cnccc3[nH]2)C1` [CU04, (S)-1-(1H-Pyrrolo[3,2-c]pyridine-2-carbonyl)-N-(3,4,5-trifluorophenyl)pyrrolidine-3-carboxamide], the values for the inhibition at 10 min, 10 µM on CYP2C8, against CYP2D6 and against CYP2A6 were 55%, 82% and 57%, respectively. For the same compound, the CLint in data set [1] is on record as 1.1 μL per min per mg protein. Further, in data set [2], the activity at 1 µM is 67%.
